Measurements as given in ChEMBL document CHEMBL1158383, “Synthesis and blood glucose lowering effect of novel pyridazinone substituted benzenesulfonylurea derivatives” (2009).

What was measured:
Rattus norvegicus [1] = test: Antidiabetic activity in normal Wistar albino rat assessed as inhibition of rise of blood glucose level at 20 mg/kg, po administered 15 mins prior to glucose challenge measured after 90 mins of glucose loading by glucose oxidase-peroxidase colorimetric method; type: functional
In short: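 Wistar albino rats of either sex (160–200 g), fasted overnight, in groups of six. Dosed p.o. at 10 ml/kg, suspended in 1% CMC in distilled water; vehicle controls. Glucose 2 g/kg p.o. given 15 min after dosing. Retro-orbital blood taken just before and 90 min after glucose; glucose read by GOD-POD quinoneimine at 505 nm. Percent reduction taken against the control rise, set as 100%.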

Rattus norvegicus [2] = test: Antidiabetic activity in streptozotocin-induced NIDDM Wistar albino rat model assessed as inhibition of rise of blood glucose level at 20 mg/kg, po administered 15 mins prior to glucose challenge measured after 90 mins of glucose loading by glucose oxidase-peroxidase colorimetric method; type: functional
In short: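 n2-STZ model: STZ 100 mg/kg in fresh 0.1 M citrate pH 4.5 given i.p. to 2-day-old pups (6–8 g), weaned for 4 weeks. Diabetic rats had fasting glucose >140 mg/dl and >200 mg/dl 2 h after oral glucose. Overnight-fasted groups of six got a 1% CMC suspension p.o. 15 min before glucose 2 g/kg p.o. GOD-POD at 505 nm before and at 90 min; reduction set against the control rise.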

Row | SMILES | inhibition in vivo at 20 mg/kg (Rattus norvegicus [1]) [%] | inhibition in vivo at 20 mg/kg (Rattus norvegicus [2]) [%]
1 | Cc1cc(-c2ccc(=O)n(-c3ccc(S(=O)(=O)NC(=O)NC4CCCCC4)cc3)n2)ccc1Cl | 62.1 | 55.2
2 | CCCCNC(=O)NS(=O)(=O)c1ccc(-n2nc(-c3ccc(C)cc3)ccc2=O)cc1 | 86.6 | 109
3 | Cc1ccc(-c2ccc(=O)n(-c3ccc(S(=O)(=O)NC(=O)NC4CCCCC4)cc3)n2)cc1 | 79.9 | 110
4 | Cc1ccc(-c2ccc(=O)n(-c3ccc(S(=O)(=O)NC(=O)NCc4ccccc4)cc3)n2)cc1 | 64.9 | 119
5 | CCCNC(=O)NS(=O)(=O)c1ccc(-n2nc(-c3ccccc3)ccc2=O)cc1 | 77.2 | 125
6 | O=C(NC1CCCCC1)NS(=O)(=O)c1ccc(-n2nc(-c3ccc(Cl)cc3)ccc2=O)cc1 | 59 | 114
7 | CCCNC(=O)NS(=O)(=O)c1ccc(-n2nc(-c3ccc(Cl)cc3)ccc2=O)cc1 | 74.3 | 122
8 | CCCCNC(=O)NS(=O)(=O)c1ccc(-n2nc(-c3ccccc3)ccc2=O)cc1 | 67.4 | 111
9 | O=C(NC1CCCCC1)NS(=O)(=O)c1ccc(-n2nc(-c3ccccc3)ccc2=O)cc1 | 52.1 | 86.2
10 | CCCCNC(=O)NS(=O)(=O)c1ccc(-n2nc(-c3ccc(OC)cc3)ccc2=O)cc1 | 43.7 | 25.6
11 | CCCCNC(=O)NS(=O)(=O)c1ccc(-n2nc(-c3ccc(Cl)cc3)ccc2=O)cc1 | 66 | 100
12 | Cc1ccc(S(=O)(=O)NC(=O)NN2CC3CCCC3C2)cc1 (stereo not drawn) [GLICLAZIDE] | 135 | 107
13 | CCCNC(=O)NS(=O)(=O)c1ccc(-n2nc(-c3ccc(C)cc3)ccc2=O)cc1 | 80.5 | 109
14 | O=C(NCc1ccccc1)NS(=O)(=O)c1ccc(-n2nc(-c3ccc(Cl)cc3)ccc2=O)cc1 | 61.6 | 111
